From publication PMC6133219 (Anti-Cancer Drugs, 2018)

Key:
[1] = system: RenCa tumors; experiment: RenCa syngeneic renal carcinoma model in Balb/c mice; format: in vivo, mouse; details: within the first 18 days of treatment
Summary of the method: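 Balb/c mice (6–8 weeks) were injected with 2.5×10^5 RenCa cells in the left lower flank, then randomized at 100–150 mm3 (n=7/group). On day 1 they got a single iv dose of test compound (14 mg/kg) or cremophor EL:ethanol:saline vehicle. From 4 days later, they received biweekly ip anti-CTLA-4 (9H10) or rat IgG2a isotype (2A3) at 10 mg/kg for 2 weeks. Individual tumor volumes were measured 2–3 times weekly.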

[2] = Maximum tolerated dose in nontumor bearing NSG mice; format: in vivo, mouse
Summary of the method: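 Each compound was given to four mice of the relevant strain as four biweekly iv injections. General condition was checked at least three times weekly. Endpoints were >20% weight loss for more than three consecutive days, death, or severe distress. Weights, clinical signs and survival were recorded until 1 week after the last dose.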

[3] = system: MDA-MB-231-LM2 lung metastases; experiment: MDA-MB-231-LM2 lung metastases model in SCID-beige mice; format: in vivo, mouse; details: for antitumor effect: MDA-MB-231-LM2, DZ-2384 0.5, 1.5, 4.5 mg/kg, docetaxel 2, 4 mg/kg
Summary of the method: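 Female SCID-beige mice (6–8 weeks) received 2.5×10^5 MDA-MB-231-LM2 cells via lateral tail vein. About 2 weeks later, mice with confirmed lung metastases were randomized by bioluminescent burden. They then got four biweekly iv injections in cremophor EL:ethanol:saline (5:5:90). Weekly imaging used D-luciferin 150 mg/kg ip. Survival was analysed by Kaplan–Meier log-rank; body weight was measured 2–3 times weekly.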

[4] = system: GCRC-1945; experiment: Brain metastatic tumor model, intracranial GCRC-1945 in NSG mice; format: in vivo, mouse; details: for body weight loss: GCRC-1945 brain model, DZ-2384 10 mg/kg, paclitaxel 40 mg/kg
Summary of the method: (§1)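 Cells were implanted intracranially into the right frontal lobe of female NSG mice (6–8 weeks): MDA-MB-231-BrM2 at 7.5×10^4 cells, or luciferase-expressing GCRC-1945 at 1×10^5 cells. Mice were randomized by bioluminescent tumor burden, then dosed iv biweekly for 2 weeks in cremophor EL:ethanol:saline (5:5:90). Imaging was weekly (D-luciferin 150 mg/kg ip, 10 min prior; photon flux). Survival was analysed by Kaplan–Meier log-rank and weights tracked.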

[5] = system: MDA-MB-231-BrM2; experiment: Brain metastatic tumor model, intracranial MDA-MB-231-BrM2 in NSG mice; format: in vivo, mouse; details: for body weight loss: MDA-MB-231-BrM2 brain model, DZ-2384 10 mg/kg, paclitaxel 40 mg/kg
Summary of the method: as §1

[6] = format: in vivo, mouse
Summary of the method: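 Female NSG mice bearing MDA-MB-231-BrM2 mammary fat pad tumors received a single iv bolus of 10 or 40 mg/kg, depending on compound, in cremophor:ethanol:saline (5:5:90); n=4 per time point. Sampling was at 0–24 h. Plasma was taken, then mice were perfused with 20 ml saline via the left ventricle before brain, heart, lung and tumor harvest. Homogenates were measured by LC–MS/MS; tissue/plasma AUC0–∞ ratios were calculated.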

[7] = system: GCRC-1945 PDX; experiment: Orthotopic TNBC PDX GCRC-1945 model in NSG mice; format: in vivo, mouse; details: for median survival: GCRC-1945 at MED (DZ-2384 1.25 mg/kg, paclitaxel 10 mg/kg), vehicle 36 days
Summary of the method: (§2)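 PDX tumor fragments (1–1.5 mm3) were implanted into the left fat pad of female NSG mice (6–8 weeks), passaged ≤8 times. Mice were randomized at 100–250 mm3 and treated iv once weekly for 4 weeks, with doses set as fractions of each agent's MTD. Caliper volume was calculated as 4/3π[(a/2)×(b/2)^2]. Kaplan–Meier log-rank and Student's t-test were used.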

[8] = cited from earlier work
[9] = system: GCRC-2076 PDX; experiment: Orthotopic TNBC PDX GCRC-2076; format: in vivo, mouse; details: for median survival: GCRC-2076 at 0.5x MTD, vehicle 30 days
Summary of the method: as §2

[10] = patients receiving docetaxel 100 mg/m^2 for TNBC; cited from earlier work

SMILES: CC(C)[C@H](O)C(=O)N[C@H]1Cc2ccc3c(c2)[C@]2(C4=C(c5nc(CO)co5)N=C(O4)[C@H](C(C)(C)C)NC1=O)c1cc(F)ccc1N[C@@H]2O3 [DZ-2384]
- effect on tumor volume relative to vehicle control [1]: modest effects on tumor volume
- maximum tolerated dose (MTD) ([2]; nontumor bearing NSG mice, iv biweekly for 2 weeks): 10 mg/kg
- tumor free mice (bioimaging) ([3]; MDA-MB-231-LM2, 4.5 mg/kg, 5 months after treatment initiation): four of nine
- median survival ([3]; MDA-MB-231-LM2, 4.5 mg/kg, vehicle 37 days): more than 150 days
- antitumor effect [3]: profound antitumor effect at all doses tested
- body weight loss [4]: less than 10%
- efficacy (tumor burden, median survival vs vehicle) ([4]; intracranial GCRC-1945, MTD, iv biweekly for 2 weeks): efficacious
- body weight loss [5]: less than 10%
- efficacy (tumor burden, median survival vs vehicle) ([5]; intracranial MDA-MB-231-BrM2, MTD, iv biweekly for 2 weeks): efficacious
- proportion that accumulates in the brain relative to plasma exposure ([6]; AUC ratio brain/plasma, single iv dose at MTD, NSG mice): 15%
- accumulation in tumor tissue relative to plasma ([6]; AUC ratio tumor/plasma, single iv dose at MTD, NSG mice): 18 fold
- maximum concentration (Cmax) ratio in tumor relative to plasma ([6]; single iv dose at MTD, NSG mice): 1.3
- antitumor efficacy ([7]; GCRC-1945, 0.125x and 0.25x MTD): more effective than paclitaxel
- antitumor efficacy ([7]; GCRC-1945, 0.5x MTD): equally effective
- median survival [7]: 71 days
- effects on peripheral nerves ([8]; rat model of peripheral neuropathy, effective levels): no detrimental effects on peripheral nerves
- antitumor efficacy ([9]; GCRC-2076, 0.25x and 0.5x MTD): more effective than paclitaxel
- median survival [9]: 88 days

SMILES: CC(=O)O[C@@]12CO[C@@H]1C[C@H](O)[C@@]1(C)C(=O)[C@H](O)C3=C(C)[C@@H](OC(=O)[C@H](O)[C@@H](NC(=O)OC(C)(C)C)c4ccccc4)C[C@@](O)([C@@H](OC(=O)c4ccccc4)[C@H]21)C3(C)C [docetaxel, reference compound]
- antitumor effect [3]: effective at only the 4 mg/kg dose
- weight loss ([3]; MDA-MB-231-LM2 model, 4 mg/kg docetaxel (MED)): more than 10%
- exposure in patients [10]: 4.81 to 5.2 µg·h/mL
- loss in digital and caudal nerve conduction velocity ([8]; rat, docetaxel 10 mg/kg (lowest dose tested)): 12–23%

SMILES: CC(=O)O[C@H]1C(=O)[C@@]2(C)[C@H]([C@H](OC(=O)c3ccccc3)[C@]3(O)C[C@H](OC(=O)[C@H](O)[C@@H](NC(=O)c4ccccc4)c4ccccc4)C(C)=C1C3(C)C)[C@]1(OC(C)=O)CO[C@@H]1C[C@@H]2O [paclitaxel, reference compound]
- MTD at 2 weeks ([2]; NSG, mouse, in vivo, iv): 40 mg/kg
- body weight loss [4]: less than 10%
- body weight loss [5]: less than 10%
- half-life ([6]; female, NSG, mouse, tumor, iv, 40 mg/kg): 19.1 h
- antitumor efficacy ([7]; GCRC-1945, 0.5x MTD): equally effective
- median survival [7]: 53 days
- antitumor efficacy ([9]; GCRC-2076, 0.25x MTD): not effective
- median survival [9]: 69 days
